Measurements published in ChEMBL document CHEMBL5303300, “EUbOPEN Chemogenomics Library - Multiplex” (2023).
Values joined by “and” are separate entries in the source; they are usually repeats but may differ in a detail not shown here. Equal values may be shown once.

Key:
Type in all cases: toxicity, cell-based
Fibroblast = assay: Multiplex assay against human fibroblast; settings: number of replicates 2
How it was run: (§1)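 Cells were classed with CellPathfinder machine-learning gating, first as Hoechst high-intensity objects or normal cells, then (normal cells) as healthy, pyknosed or fragmented nuclei, and finally (pyknosed cells) as mitotic or apoptotic. Staining of live cells at seeding used Hoechst33342, BioTracker Green Microtubule Cytoskeleton Dye, MitoTracker Red and Annexin V Alexa Fluor 680, with imaging on a CQ1 microscope at 37°C and 5% CO2 after compound addition. Tubulin, mitochondrial-mass and membrane-permeability phenotypes are per cents of healthy-nucleus cells.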

U2OS = assay: Multiplex assay against U2OS; settings: human, number of replicates 2; how it was run: as §1
HEK-293T = assay: Multiplex assay against HEK293T; settings: human, number of replicates 2; how it was run: as §1
[1] = 12 h, 1 µM, compound concentration 1 uM
[2] = 12 h, 10 µM, compound concentration 10 uM
[3] = 24 h, 1 µM, compound concentration 1 uM
[4] = 24 h, 10 µM, compound concentration 10 uM
[5] = 48 h, 1 µM, compound concentration 1 uM
[6] = 48 h, 10 µM, compound concentration 10 uM

CS(=O)(=O)c1ccc(C(=O)Nc2cccc(COc3ccc(Br)cc3CNCCO)c2)c(Cl)c1.O=CO
Population Apoptotic (%) (Fibroblast; [1]): 37% and 48% | Population Hoechst High Intensity Objects (%) (Fibroblast; [1]): 0% | Population Mitotic Cells (%) (Fibroblast; [1]): 62% and 51% | Total Cell Count (Fibroblast; [1]): 153 and 242 | Population Apoptotic (%) (Fibroblast; [2]): 58% and 47% | Population Hoechst High Intensity Objects (%) (Fibroblast; [2]): 0% | Population Mitotic Cells (%) (Fibroblast; [2]): 41% and 52% | Population Pyknosed Nuclei (%) (Fibroblast; [2]): 28% | Total Cell Count (Fibroblast; [2]): 238 and 244 | Population Apoptotic (%) (Fibroblast; [3]): 70% and 59% | Population Hoechst High Intensity Objects (%) (Fibroblast; [3]): 0% | Population Mitotic Cells (%) (Fibroblast; [3]): 30% and 40% | Population Pyknosed Nuclei (%) (Fibroblast; [3]): 20% and 18% | Total Cell Count (Fibroblast; [3]): 148 and 236 | Population Apoptotic (%) (Fibroblast; [4]): 80% and 67% | Population Hoechst High Intensity Objects (%) (Fibroblast; [4]): 2% and 0% | Population Mitotic Cells (%) (Fibroblast; [4]): 20% and 32% | Population Pyknosed Nuclei (%) (Fibroblast; [4]): 28% | Total Cell Count (Fibroblast; [4]): 232 and 267 | Population Apoptotic (%) (Fibroblast; [5]): 80% and 74% | Population Hoechst High Intensity Objects (%) (Fibroblast; [5]): 0% | Population Mitotic Cells (%) (Fibroblast; [5]): 19% and 25% | Population Pyknosed Nuclei (%) (Fibroblast; [5]): 16% and 15% | Total Cell Count (Fibroblast; [5]): 153 and 246 | Population Apoptotic (%) (Fibroblast; [6]): 85% and 77% | Population Hoechst High Intensity Objects (%) (Fibroblast; [6]): 2% and 0% | Population Mitotic Cells (%) (Fibroblast; [6]): 22% | Total Cell Count (Fibroblast; [6]): 247 and 259 | Population Apoptotic (%) (U2OS; [1]): 50% and 66% | Population Healthy Nuclei (%) (U2OS; [1]): 74% and 84% | Population Mitotic Cells (%) (U2OS; [1]): 50% and 33% | Population Apoptotic (%) (U2OS; [2]): 66% and 50% | Population Healthy Nuclei (%) (U2OS; [2]): 73% | Population Mitotic Cells (%) (U2OS; [2]): 33% and 50% | Population Apoptotic (%) (U2OS; [3]): 75% and 87% | Population Healthy Nuclei (%) (U2OS; [3]): 79% and 82% | Population Mitotic Cells (%) (U2OS; [3]): 25% and 12% | Population Pyknosed Nuclei (%) (U2OS; [3]): 15% | Population Apoptotic (%) (U2OS; [4]): 66% and 74% | Population Healthy Nuclei (%) (U2OS; [4]): 59% and 66% | Population Mitotic Cells (%) (U2OS; [4]): 33% and 25% | Population Pyknosed Nuclei (%) (U2OS; [4]): 34% and 27% | Population Apoptotic (%) (U2OS; [5]): 83% | Population Healthy Nuclei (%) (U2OS; [5]): 83% and 88% | Population Mitotic Cells (%) (U2OS; [5]): 36% and 16% | Population Pyknosed Nuclei (%) (U2OS; [5]): 9% | Population Apoptotic (%) (U2OS; [6]): 91% and 85% | Population Healthy Nuclei (%) (U2OS; [6]): 46% and 62% | Population Mitotic Cells (%) (U2OS; [6]): 8% | Population Pyknosed Nuclei (%) (U2OS; [6]): 45% and 27% | Population Apoptotic (%) (HEK-293T; [1]): 64% and 58% | Population Healthy Nuclei (%) (HEK-293T; [1]): 78% and 83% | Population Mitotic Cells (%) (HEK-293T; [1]): 35% and 41% | Total Cell Count (HEK-293T; [1]): 423 and 657 | Population Apoptotic (%) (HEK-293T; [2]): 66% | Population Healthy Nuclei (%) (HEK-293T; [2]): 81% and 80% | Population Mitotic Cells (%) (HEK-293T; [2]): 33% | Total Cell Count (HEK-293T; [2]): 566 and 616 | Population Apoptotic (%) (HEK-293T; [3]): 42% and 53% | Population Healthy Nuclei (%) (HEK-293T; [3]): 83% and 80% | Population Mitotic Cells (%) (HEK-293T; [3]): 57% and 46% | Total Cell Count (HEK-293T; [3]): 974 and 659 | Population Apoptotic (%) (HEK-293T; [4]): 65% and 72% | Population Healthy Nuclei (%) (HEK-293T; [4]): 78% and 75% | Population Mitotic Cells (%) (HEK-293T; [4]): 34% and 28% | Total Cell Count (HEK-293T; [4]): 498 and 611 | Population Apoptotic (%) (HEK-293T; [5]): 36% and 25% | Population Healthy Nuclei (%) (HEK-293T; [5]): 82% and 85% | Population Mitotic Cells (%) (HEK-293T; [5]): 63% and 75% | Total Cell Count (HEK-293T; [5]): 1468 and 2063 | Population Apoptotic (%) (HEK-293T; [6]): 82% | Population Healthy Nuclei (%) (HEK-293T; [6]): 77% and 78% | Population Mitotic Cells (%) (HEK-293T; [6]): 36% and 17% | Total Cell Count (HEK-293T; [6]): 828 and 933
